The term IC50 denotes the point on the concentration scale where inhibition reaches its midpoint.

Activity calls are given as the source filed them. The rule behind the calls is not given here. Some results are limits rather than exact numbers.

Series [1] has as its system Pseudomonas aeruginosa PA14 PqsR. In words: Therapeutic index, ratio of cytotoxicity against human A549 cells to IC50 for inhibition of Pseudomonas aeruginosa PA14 PqsR. Format: toxicity, cell-based. The following applies: read-out: TI.
For series [2], the target named is T1, Transcriptional regulator MvfR (Pseudomonas aeruginosa PA14) (UniProt A0A072ZLE6).
T1 sequence (whole entry): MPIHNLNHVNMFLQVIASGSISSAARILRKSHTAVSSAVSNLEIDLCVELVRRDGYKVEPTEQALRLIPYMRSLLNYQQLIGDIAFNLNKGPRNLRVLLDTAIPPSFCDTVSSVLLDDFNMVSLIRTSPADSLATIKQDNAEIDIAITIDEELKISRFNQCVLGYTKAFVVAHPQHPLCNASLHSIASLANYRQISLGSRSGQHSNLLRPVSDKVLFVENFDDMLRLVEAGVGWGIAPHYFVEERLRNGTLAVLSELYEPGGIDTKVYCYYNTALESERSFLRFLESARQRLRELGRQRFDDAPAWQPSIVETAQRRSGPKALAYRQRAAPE
In words: Inhibition of Pseudomonas aeruginosa PAO1-L PqsR assessed as reduction in pyocyanin production by measuring pyocyanin level at 3 times IC50 incubated for 16 hrs. Set-up: scale not given: the % may be the effect or the level left.

A short description of series [3]: Solubility of the compound in test buffer at >100 uM. Format: physicochemical.
The next series has as its system A549. Briefly: Cytotoxicity against human A549 cells assessed as reduction in cell viability at 0.1 to 100 uM after 16 hrs by Alamar blue assay. The following applies: a549, 16 h, dose 0.1-100 µM. Format: cell-based. In short, it runs like this:
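A549 lung epithelial cells kept in DMEM with 10% FBS and 1% penicillin-streptomycin at 37 °C, 5% CO2. Trypsinised at 80% confluence, resuspended in DMEM-F12, seeded at 10,000 cells/well, left 16 h. Compound added (0.1–100 μM), 16 h further incubation. Alamar blue for 5 h, fluorescence ex 510/em 590 nm, normalised to untreated cells.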
(The colour change of resazurin is a common sign of viable cells or microbes.)

In series [4] the target is T2, Transcriptional regulator MvfR (Pseudomonas aeruginosa PA14, UniProt A0A072ZLE6).
T2 sequence (A0A072ZLE6 whole entry): T1 sequence (whole entry)
In words: Inhibition of PqsR in Pseudomonas aeruginosa PAO1 L harboring mCTX:PpqsA-lux fusion protein measured every 30 mins for 24 hrs by luminescence reporter gene assay. In outline: (§1)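 Chromosomal mCTX:PpqsA-lux reporter strain grown overnight to OD600 2.0–3.0, diluted in LB to OD600 0.02 and mixed 1:1 with compound in LB. Ten […] serial concentrations, final 31.6 μM to 1 nM, in triplicate. Run at 37 °C for 24 h with OD600 and luminescence read every 30 min. IC50 from log concentration vs RLU/OD600 at the luminescence peak (8–9 h).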
On the technique in general: Reporter assays use an easily measured gene product as a stand-in for the process of interest.

Series [5] addresses T2, Transcriptional regulator MvfR. Briefly: Inhibition of PqsR in Pseudomonas aeruginosa PA14 harboring mCTX:PpqsA-lux fusion protein measured every 30 mins for 24 hrs by luminescence reporter gene assay. In outline:
as §1

For the next series, the system named is Pseudomonas aeruginosa. Briefly: Bactericidal activity against Pseudomonas aeruginosa PAO1 L assessed as inhibition of bacterial growth. Format: functional, organism-based.
The target of series [6] is T1, Transcriptional regulator MvfR (Pseudomonas aeruginosa PA14). Briefly: Inhibition of PqsR in Pseudomonas aeruginosa PAO1 L harboring mCTX:PpqsA-lux fusion protein assessed as remaining enzyme activity at 10 uM and measured every 30 mins for 24 hrs by spot test relative to control. In short, it runs like this:
(§2)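 Chromosomal mCTX:PpqsA-lux reporter strain in LB, overnight culture (OD600 2.0–3.0) diluted to OD600 0.02 and mixed 1:1 with compound, final 10 μM, at least triplicate wells. Run at 37 °C for 24 h, with OD600 and luminescence read every 30 min. Luminescence/OD600 taken at the luminescence peak (8–9 h) and normalised to the 0.1% DMSO control (100%).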

The target is the same in series [7]. Briefly: Inhibition of PqsR in Pseudomonas aeruginosa PA14 harboring mCTX:PpqsA-lux fusion assessed as remaining activity at 10 uM incubated for 24 hrs by spot test relative to control. In outline: as §2
For series [8] the target is unchanged. In words: Inhibition of PqsR in Pseudomonas aeruginosa PAO1 L harboring mCTX:PpqsA-lux fusion at 10 uM and measured every 30 mins for 24 hrs by spot test. In outline: as §2

Regarding `CCCCCCc1nc(Cn2cnc3ccc(Cl)cc3c2=O)cs1`, the selectivity ratio in series [1] was > 377. The figures for the Activity (in [2]; with A549) were 36% and “Non-Toxic”, respectively. Moreover, the solubility entry in [3] is given as “Insoluble”. For the same molecule, the 50% inhibitory concentration (IC50) in series [4] stood at 0.298 µM; in series [5], 0.265 µM. In the series on Pseudomonas aeruginosa, the outcome was inactive.
Turning to `CN(CCO)c1ncc(Cn2cnc3ccc(Cl)cc3c2=O)s1`, the Activity is 101% in series [6] and > 50% in series [7].
For `CC(C)c1ncc(Cn2cnc3ccc(Cl)cc3c2=O)s1` the same measures were 65% and > 50%.
For `CCc1nc(Cn2cnc3ccc(Cl)cc3c2=O)cs1` the same measures were 79% and > 50%.
For `N#CCc1nc(Cn2cnc3ccc(Cl)cc3c2=O)cs1` the same measures were 104% and > 50%.
Regarding `O=c1c2cc(Cl)ccc2ncn1Cc1csc(-c2ccc([N+](=O)[O-])cc2)n1`, the Activity in series [6] is 89%; in series [7], > 50%.
For `O=c1c2cc(Cl)ccc2ncn1Cc1cnc(NC2CCCCC2)s1` the same measures were 83% and > 50%.
With `CCCCCc1nc(Cn2cnc3cc(Cl)ccc3c2=O)cs1`, the Activity in series [6] is 106%; in [7], > 50%.
For `CC1CCN(c2ncc(Cn3cnc4ccc(Cl)cc4c3=O)s2)CC1` the same measures were 72% and > 50%.
For `O=c1c2cc(Cl)ccc2ncn1Cc1csc(C(F)(F)F)n1` the same measures were 52% and > 50%.
In the case of `CCCCCc1nc(Cn2cnc3ccc(Cl)cc3c2=O)cs1`, the selectivity ratio in series [1] is > 292. Also, the results for the Activity (in series [2]; in the series on A549) were 23% and “Non-Toxic”, respectively. Further, the solubility entry in [3] was “Insoluble”. Also, the IC50 was 0.313 µM in series [4] and 0.342 µM in series [5]. For the same molecule, in the series on Pseudomonas aeruginosa, the result was inactive.
As for `O=c1c2cc(Cl)ccc2ncn1Cc1cnc(Cl)s1`, the Activity is 95% in [6] and > 50% in [7].
For the molecule `O=c1c2cc(Cl)ccc2ncn1Cc1csc(-c2ccco2)n1`, the values for the IC50 in series [4] and in series [5] were 1.33 µM and 1.31 µM, respectively. For the same molecule, the outcome in the series with Pseudomonas aeruginosa was inactive.
For `CCCCc1nc(Cn2cnc3ccc(Cl)cc3c2=O)cs1` the same measures were 1.56 µM, 1.72 µM and “inactive”.
With `CC(C)c1nc(Cn2cnc3ccc(Cl)cc3c2=O)cs1`, the values for the IC50 in series [4] and in series [5] were 1.05 µM and 1.58 µM, respectively. Further, in the series on Pseudomonas aeruginosa, the result was inactive.
Turning to `O=c1c2cc(Cl)ccc2ncn1Cc1csc(-c2ccccc2)n1`, the IC50 was 0.244 µM in series [4] and 0.123 µM in series [5]. Moreover, in the series on Pseudomonas aeruginosa, the result was inactive.
In [4], `CC(C)c1nc(Cn2cnc3cc(F)ccc3c2=O)cs1` gave an IC50 of 13.2 µM.
Turning to `O=c1c2cc(Cl)ccc2ncn1Cc1csc(/C=C/c2ccco2)n1`, the IC50 in series [4] amounted to 2.05 µM; in series [5] it was 2.92 µM. In the series with Pseudomonas aeruginosa, the result was inactive.
Turning to `CC(C)c1noc(Cn2cnc3ccc(Cl)cc3c2=O)n1`, in [8], the inhibition entry was “inactive”.
As to `CC(C)(C)c1nc(Cn2cnc3ccc(Cl)cc3c2=O)cs1`, the IC50 came to 0.397 µM in [4] and 0.65 µM in [5]. The result in the series with Pseudomonas aeruginosa was inactive.
Regarding `Cc1nc(Cn2cnc3ccc(Cl)cc3c2=O)cs1`, the Activity was 83% in series [6] and > 50% in [7].
Consider `CC(C)CCc1nc(Cn2cnc3ccc(Cl)cc3c2=O)cs1`, for which the concentration for half-maximal inhibition (IC50) in series [4] came to 1.36 µM; in series [5], 0.683 µM. The outcome with Pseudomonas aeruginosa was inactive.
In the case of `NC(N)=Nc1nc(Cn2cnc3ccc(Cl)cc3c2=O)cs1`, the Activity is 108% in [6] and > 50% in series [7].
In the case of `CCC(C)Cc1nc(Cn2cnc3ccc(Cl)cc3c2=O)cs1` (configuration not stated), the half-inhibitory concentration (IC50) amounted to 1.57 µM in series [4] and 0.639 µM in series [5]. Also, in the series on Pseudomonas aeruginosa, the outcome was inactive.
For `CCCCNc1nc(Cn2cnc3ccc(Cl)cc3c2=O)cs1`, the Activity in [7] was > 50%. Further, the IC50 in [4] is 3.54 µM. The outcome in the series on Pseudomonas aeruginosa was inactive.
As for `COCCNc1ncc(Cn2cnc3ccc(Cl)cc3c2=O)s1`, the Activity is 85% in series [6] and > 50% in series [7].
In the case of `CC(C)Cc1nc(Cn2cnc3ccc(Cl)cc3c2=O)cs1`, the IC50 in series [4] came to 1.22 µM; in series [5], 1.33 µM. Also, in the series on Pseudomonas aeruginosa, the outcome was inactive.
In the case of `COCCNc1nc(Cn2cnc3ccc(Cl)cc3c2=O)cs1`, the figures for the Activity in [6] and in series [7] were 85% and > 50%, respectively.
Take `CCCC(C)c1nc(Cn2cnc3ccc(Cl)cc3c2=O)cs1` (configuration not stated): the 50% inhibitory concentration (IC50) in [4] came to 1.11 µM; in [5] it was 0.646 µM. Further, the result with Pseudomonas aeruginosa was inactive.
On to `CCCCNc1ncc(Cn2cnc3ccc(Cl)cc3c2=O)s1`, for which the Activity is 67% in [6] and > 50% in series [7].
For `CC(C)(C)c1nc(Cn2cnc3cc(Cl)ccc3c2=O)cs1`, the Activity in series [7] was > 50%. The molecule further had a concentration for half-maximal inhibition (IC50) in series [4] of 2.94 µM. In addition, the result in the series on Pseudomonas aeruginosa was inactive.

These data come from ChEMBL document CHEMBL4706579, “Novel quinazolinone inhibitors of the Pseudomonas aeruginosa quorum sensing transcriptional regulator PqsR” (Eur J Med Chem, 2020).
